Here are results for 167 variants from the RNAGym collection of RNA variant scans (doi:10.1038/nmeth.2970).

The chains are these.
B1: NELF-E aptamer (parent)
chain: CCCAACGACUGCCGAGCGAGAUUACGCUUGAGCGCCCCACUGAGGAUGCCCACGGGCGAUUGGGGCACGG

This series covers variants of B1. As to the kind of experiment: HiTS-RAP. The note with it: with NELF-E (Drosophila). A digest of the protocol: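 Kd came from weighted Hill fits to the first binding curve, with intensities normalised to sequencing intensity and averaged per sequence, keeping only fits whose variance was below 1,000,000. That curve was imaged on an Illumina GAIIx flowcell, where sequenced aptamer DNA templates with a T7 promoter and ter site had been transcribed in situ by T7 RNA polymerase and halted by GST-Tus (30 minutes, 37°C). Before each image, clusters equilibrated for 30 minutes at room temperature with NELF-E-mOrange at 0.064 to 1000 nM in HEPES binding buffer.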
Consider A5U A59G, for which the dissociation constant Kd came out at 81.5 nM. For the variant A5U G54A, the Kd was 13.9 nM.

Turning to A5G G65U, the Kd is 6.76 nM. The result for C6A G7U reads 6.56 nM; that for A5G G56U, 7.96 nM. The result for A5G G56A reads 11.2 nM; that for C6A U22G, 7.16 nM. For the variant A5U U22C, the Kd is 5.1 nM. For A5U U22G the value was 6.13 nM; for A5U G14A, 6.18 nM; for A5U G14U, 6.34 nM. Consider A5U A46G, for which the Kd amounted to 34.6 nM. For the variant A5U A15U, the Kd worked out at 6.62 nM. Regarding A5U A15G, the Kd came to 5.49 nM.

A5U A8C: the Kd is 8.3 nM. The result for A5U A8U reads 6.78 nM; that for A5U A8G, 6.23 nM.

As for A5U C66U, the Kd was 4.52 nM.

Regarding C6G A19G, the Kd was determined as 5.53 nM. As for C6G A19U, the Kd turned out to be 5.95 nM. Consider C6A A8U, for which the Kd was found to be 7.06 nM. For the variant A5G U23G, the Kd was 6.21 nM.

On to A5G U23A, for which the Kd stood at 5.47 nM. A5G U23C: the Kd was 5.22 nM.

With A5G U47G, the Kd worked out at 7.6 nM. On to A5U C9G, for which the Kd came out at 6.45 nM. Consider A5U C9U, for which the Kd was determined as 6.47 nM. As to C6G A52G, the Kd amounted to 4.45 nM. In the case of C6G A52U, the Kd was determined as 16.1 nM.

Regarding A5U G42A, the dissociation constant (Kd) was 67.8 nM. The result for A5G G34A reads 5.89 nM; that for A5U A52U, 18.4 nM.

Turning to A5U A52G, the equilibrium dissociation constant (Kd) is 7.25 nM. As for A5U A67G, the Kd is 6.53 nM. As for A5U A67U, the dissociation constant Kd came out at 7.25 nM. Take A5U A19U: the Kd was determined as 6 nM.

As for A5U A19G, the Kd stood at 7.47 nM. The result for C6A C13G reads 5.49 nM; that for A5U C38U, 10.6 nM; that for A5U G20U, 7.83 nM. The result for A5U G20A reads 6.68 nM; that for A5G U41C, 84.9 nM; that for A5G U41A, 25 nM. With A5G U41G, the Kd stood at 6.23 nM. In the case of A5G G26U, the Kd came to 7.39 nM. For A5G G26A the value was 5.29 nM; for A5G U60C, 11.3 nM; for A5U U29C, 8.32 nM. Turning to A5U U29G, the Kd was 5.91 nM. For A5U U29A, the Kd was determined as 5.62 nM. For A5U A21U the value was 6.61 nM; for A5U A21G, 7.74 nM; for A5U U10A, 7.7 nM. A5U U10G: the Kd came to 5.49 nM. As to A5U U10C, the Kd came to 4.96 nM. As for A5G U10C, the Kd turned out to be 4.79 nM. A5G U10A: the Kd was determined as 4.67 nM.

On to A5G U10G, for which the Kd was 5.47 nM. For C6A C12G, the Kd was 6.54 nM. Consider C6G A21U, for which the Kd came out at 5.06 nM. Consider C6G A21G, for which the Kd is 5.74 nM. Regarding A5U U28C, the Kd amounted to 7.9 nM. As for A5U U28G, the Kd turned out to be 7.17 nM.

Regarding C6G A31U, the Kd was found to be 5.5 nM. As to C6G A31G, the dissociation constant Kd came out at 6.87 nM. For C6A U29G the value was 6.91 nM; for C6G A43U, 87.2 nM. Regarding C6G A43G, the Kd came out at 34.4 nM. The result for A5U G65U reads 8.58 nM; that for A5U G65A, 6.8 nM; that for A5U A24U, 6.21 nM. Turning to A5U A24G, the Kd was found to be 6.39 nM. For the variant A5U C17U, the Kd worked out at 6.66 nM. Turning to A5U C17G, the Kd is 6.36 nM. Consider A5U C6U, for which the Kd was 4.75 nM. Take A5U C6A: the Kd stood at 7.45 nM.

In the case of A5U C6G, the Kd worked out at 5.7 nM. Take A5G G64A: the Kd was 8.07 nM. Consider C6A C9G, for which the Kd was found to be 7.55 nM. With A5G G18U, the Kd worked out at 6.11 nM.

In the case of A5G G18A, the Kd turned out to be 5.15 nM. On to A5G U61C, for which the Kd came out at 64.6 nM.

Take A5G U61A: the Kd is 37.8 nM. As to A5U G7U, the Kd was found to be 6.92 nM. In the case of A5U G7A, the Kd amounted to 6.51 nM. On to A5U C25G, for which the Kd came out at 6.13 nM. Regarding C6A C17G, the Kd is 7.95 nM. On to A5U A39U, for which the equilibrium dissociation constant (Kd) turned out to be 29.7 nM. As to A5U A39G, the Kd amounted to 8.51 nM.

C6G A24G: the Kd is 5.79 nM. The result for C6G A24U reads 8.62 nM; that for A5G G63A, 14.1 nM. Turning to A5G G63U, the Kd is 12.1 nM. For the variant A5G G48A, the Kd stood at 12.6 nM. Regarding A5U G56A, the Kd was determined as 7.71 nM. The result for A5U G56U reads 6.51 nM; that for A5U G64A, 8.76 nM. With A5G G11A, the Kd came out at 6.61 nM. Take A5G G11U: the Kd amounted to 6.9 nM. For C6A U23G the value was 7.03 nM. As to A5U U61C, the Kd is 85.8 nM. As for A5U U61A, the dissociation constant (Kd) worked out at 41.2 nM. For the variant A5G G54A, the Kd stood at 12.9 nM.

With A5U A31G, the Kd turned out to be 7.03 nM.

In the case of A5G U29C, the Kd is 6.65 nM.

Take A5G U29G: the equilibrium dissociation constant (Kd) was determined as 6.19 nM. For A5G U29A the value was 6.04 nM; for A5U G18A, 5.46 nM; for C6A, 6.13 nM. The result for C6G reads 4.75 nM; that for A5U G16U, 6.86 nM. In the case of A5U G16A, the Kd came out at 8.1 nM. Regarding A5G G14A, the dissociation constant (Kd) was 6.54 nM. For A5G G14U, the Kd came out at 6.38 nM.

On to C6A U10G, for which the Kd was 5.78 nM. The result for C6G A39U reads 28.8 nM. For the variant C6G A39C, the Kd turned out to be 24 nM.

With C6G A39G, the Kd was 9.71 nM. A5U C13G: the Kd came out at 5.56 nM. For the variant A5U C13U, the Kd worked out at 7.12 nM. For the variant A5U G34A, the Kd was found to be 5.54 nM. For C6G A8U, the dissociation constant Kd was 5.7 nM.

In the case of C6G A8C, the Kd amounted to 6.37 nM. On to C6G A8G, for which the Kd was found to be 5.5 nM. As for A5U C50U, the Kd came to 15 nM. The result for A5U G11A reads 7.76 nM; that for A5U G11U, 6.52 nM. As for A5U C53U, the Kd came out at 4.46 nM. As for A5U U47G, the Kd worked out at 7.11 nM.

As to A5U U47A, the Kd stood at 10.5 nM. For the variant A5G G16U, the Kd worked out at 7.42 nM. For A5G G16A, the equilibrium dissociation constant (Kd) was found to be 6.56 nM.

Regarding A5G U28C, the Kd was determined as 10.2 nM. For the variant A5G U28G, the Kd worked out at 7.79 nM. Turning to A5U C37A, the Kd was determined as 14.8 nM. Regarding C6A G11U, the Kd amounted to 6.57 nM.

As for A5G G30A, the Kd worked out at 5.43 nM.

C6A A24G: the Kd was 7.36 nM. The result for A5U reads 5.66 nM. Turning to A5G G20U, the Kd came to 6.78 nM. On to A5G G20A, for which the Kd came to 6.58 nM.

Consider A5U G55U, for which the Kd worked out at 8.79 nM.

Take A5U G55A: the Kd came out at 7.03 nM. With A5U U23G, the Kd came out at 6.01 nM. For the variant A5U U23A, the Kd was 5.58 nM.

As for A5G G45A, the Kd was 21.9 nM. Regarding A5G G45U, the Kd worked out at 7.32 nM. As for A5U U41A, the Kd was determined as 80.9 nM. As for A5U U41G, the Kd is 6.01 nM. The result for A5U C57U reads 6.5 nM; that for A5U C12G, 6.84 nM; that for A5U C12U, 6.37 nM. Take A5G G42A: the dissociation constant Kd was 27.1 nM.

A5U G32A: the Kd was 4.34 nM. On to A5G G62A, for which the Kd is 13.5 nM.

Regarding A5G G55U, the Kd was 7.72 nM. A5G G55A: the Kd amounted to 11.2 nM.

As to A5U G63U, the Kd stood at 15.8 nM. As for A5U G63A, the Kd came out at 9.5 nM. For the variant A5G U22C, the dissociation constant Kd is 5.45 nM.

In the case of A5G U22G, the Kd came out at 5.89 nM. Regarding C6G A15G, the Kd amounted to 5.46 nM.

For C6G A15U, the Kd worked out at 6.24 nM. Consider A5U A43G, for which the Kd came to 15.1 nM. For A5U A43U, the dissociation constant (Kd) stood at 99.1 nM.

As to C6G A46U, the Kd was 56.8 nM. In the case of C6G A46G, the Kd is 40.5 nM.

One may read the Kd as the equilibrium constant for the complex coming apart.
